Published values gathered from unrelated publications.
Protocols differ between the studies behind these lines. pEC50, pIC50: −log10 of the molar value.

SMILES | organism | test | system | setting | quantity | value
Cc1ccc(CNC(=O)c2nc(-c3ccccc3)c3cccnc3c2O)cc1 | Human betaherpesvirus 5 | viral replication, inhibitor | HFF | – | pEC50 | 4.51
O=S(=O)(c1ccc(-c2ccc3ncnc(Nc4ccc(OCc5ccccc5)c(Cl)c4)c3c2)cc1)N1CCOCC1 | Trypanosoma cruzi | parasite growth, absorbance | NIH3T3, TULAHUEN | 10 µM, intracellular, amastigote | inhibition | 9%
Nc1ncnc2c([C@@H]3N[C@H](CO)[C@@H](O)[C@H]3O)c[nH]c12 | human respiratory syncytial virus | viral replication, inhibitor | MA104 | 0.9 µM | inhibition | 0%
Cc1sc2[nH]c(=O)n(O)c(=O)c2c1C | Human betaherpesvirus 5 | viral replication, inhibitor | – | 10 µM, 7 days | inhibition | -5.1%
Cc1ccc(CNC(=O)c2nc(Cl)c3cccnc3c2O)cc1 | Human betaherpesvirus 5 | viral replication, inhibitor | HFF | – | pEC50 | 4.68
O=C(Cn1ccnc1[N+](=O)[O-])NCc1ccccc1 | Trypanosoma cruzi | parasite growth | rat Myoblast, TULAHUEN | intracellular, amastigote | IC50 | 0.352 µg/mL
O=C1c2ccccc2C(c2ccccc2)C(=O)N1OCc1ccccc1 (stereo not shown) | Human betaherpesvirus 5 | viral replication, inhibitor | – | 10 µM, 7 days | inhibition | 12%
COc1cccc(-c2nc(C(=O)NCc3ccc(C)cc3)c(O)c3ncccc23)c1 | Human betaherpesvirus 5 | viral replication, inhibitor | HFF | – | pEC50 | 4.62
O=c1[nH]c2c(-c3ccccc3)csc2c(=O)n1O | Human betaherpesvirus 5 | viral replication, inhibitor | – | 10 µM, 7 days | inhibition | 5.3%
Nc1ccn(C[C@@H](CO)OCP(=O)(O)O)c(=O)n1 | Human betaherpesvirus 5 | viral replication | – | – | pIC50 | 6.55
